# The source made the active and inactive calls.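 Rule for the calls: active = active in primary screen and both duplicates, each dropping signal beyond three positive-control SD with fluorescence still positive; inactive = the rest.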
# Target: Short transient receptor potential channel 6 (Mus musculus) (UniProt Q61143)
# Experiment: TRPC6 blockade by TRPC4 inhibitor hits – cell-based, HEK293, membrane potential dye, duplicate, selectivity assay for TRPC4 inhibitor project, confirmation (AID 434948)
# Settings: HEK293 TRPC6, membrane potential dye fluorescence, at 10 µM, stimulated with maximal-effect acetylcholine; active compounds read high
# How it was run: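 Material – TRPC6-expressing HEK293 cells · Repeats – two replicates · Read-out basis – control-normalized integrated fluorescence ratio · Schedule – 45 min RT dye load, 110 s compound, 110 s agonist read · Reagent – acetylcholine at maximal (ECmax) concentration, added after compound · Detection – kinetic fluorescence of membrane potential dye with 5 s baseline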
# Sequence of Short transient receptor potential channel 6 (Mus musculus) (Q61143 whole entry, looked up): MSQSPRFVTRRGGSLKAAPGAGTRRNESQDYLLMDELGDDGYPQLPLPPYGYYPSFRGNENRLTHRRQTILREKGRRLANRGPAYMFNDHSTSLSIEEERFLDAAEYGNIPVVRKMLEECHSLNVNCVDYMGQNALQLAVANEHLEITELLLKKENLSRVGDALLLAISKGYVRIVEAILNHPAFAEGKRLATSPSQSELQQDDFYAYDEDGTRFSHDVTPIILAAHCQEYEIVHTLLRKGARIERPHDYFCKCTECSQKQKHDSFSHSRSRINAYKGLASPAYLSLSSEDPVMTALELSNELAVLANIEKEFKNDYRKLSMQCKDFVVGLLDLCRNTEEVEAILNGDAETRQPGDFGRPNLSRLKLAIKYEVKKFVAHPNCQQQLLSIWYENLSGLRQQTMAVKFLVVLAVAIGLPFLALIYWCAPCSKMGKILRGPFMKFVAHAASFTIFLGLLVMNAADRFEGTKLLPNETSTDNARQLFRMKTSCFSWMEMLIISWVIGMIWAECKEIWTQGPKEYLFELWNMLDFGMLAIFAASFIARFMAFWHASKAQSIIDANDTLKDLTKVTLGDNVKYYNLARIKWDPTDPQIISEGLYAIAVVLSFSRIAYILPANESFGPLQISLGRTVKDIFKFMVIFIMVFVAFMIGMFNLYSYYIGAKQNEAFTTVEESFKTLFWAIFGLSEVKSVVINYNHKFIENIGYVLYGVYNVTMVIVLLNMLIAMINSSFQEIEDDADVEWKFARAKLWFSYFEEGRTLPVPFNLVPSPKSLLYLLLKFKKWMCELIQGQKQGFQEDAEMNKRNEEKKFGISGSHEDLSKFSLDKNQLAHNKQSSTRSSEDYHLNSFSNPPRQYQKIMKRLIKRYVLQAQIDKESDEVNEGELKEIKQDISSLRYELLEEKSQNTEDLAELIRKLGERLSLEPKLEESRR
Compound,outcome,inhibition
COc1ccc(CN2CCN(Cc3ccccc3F)CC2)c(OC)c1,inactive,–
C/C(N)=C(/C#N)C(=O)COC(=O)CC12CC3CC(CC(C3)C1)C2,inactive,–
CCCCC[n+]1cccc2c3ccccc3ccc21,–,29% (active)
COc1ccc(OC)c(Nc2cc(-c3ccccc3)nc(N)n2)c1,–,55.5% (active)
CCC1CCCCN1Cc1nc2c(c(=O)n(C)c(=O)n2C)n1Cc1ccccc1 (centres undefined),inactive,–
CCOC(=O)C1CCN(C2CCN(C(=O)c3oc4c(C)c(C)ccc4c3C)CC2)CC1,inactive,–
O=[N+]([O-])c1cccc(-c2nnc(C3CC3)o2)c1,inactive,–
CCOc1c(Cl)cc(CNCC(O)c2ccccc2)cc1OC (centres undefined),inactive,–
O=C(c1cccc(C(=O)N2CCN(c3ccccc3)CC2)c1)N1CCN(c2ccccc2)CC1,inactive,–
Cc1ccn2c(-c3csc(NCc4ccco4)n3)c(C)nc2c1,inactive,–
COc1ccc(Nc2nc(N)c3ccccc3n2)c(OC)c1,inactive,–
CCc1c(C(=O)N2CCCN(C)CC2)csc1C,inactive,–
COc1ccc(C)cc1N(C(=O)c1snc(C(N)=O)c1N)C(C(=O)NC1CCCC1)c1ccc(F)cc1 (centres undefined),inactive,–
CC(C)(c1ccccc1)c1ccc(OCCCNCCO)cc1,inactive,–
Cc1ccc(-n2nc(-c3cccs3)cc2C(=O)NCC2CCCO2)c(C)c1 (centres undefined),inactive,–
CC(C)CCN1CCN(Cc2ccsc2)CC1CCO (centres undefined),inactive,–
CN(CC1CCCN(CCc2cccc(C(F)(F)F)c2)C1)C(=O)c1cc2ccccc2o1 (centres undefined),inactive,–
Oc1ccc(CN2CCc3ccccc3C2)c2cccnc12,–,58% (active)
COc1ccc(C2C(C(C)=O)=C(O)C(=O)N2c2ccc(Br)cc2)cc1 (centres undefined),inactive,–

# — PubChem BioAssay
